Calls of active or inactive are those of the source. No cut-off for these calls is given here.
What was measured:
CDK9/cyclin T1 = CDK9/cyclin T1 (Homo sapiens, UniProt P50750); experiment: Inhibition of CDK9/cyclin-T1 by radiometric assay; assay type: protein-complex assay
Procedure, shortened: (§1)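 Radiometric kinase assay run as an outsourced profiling service. IC50 taken from 10-point dose-response curves. Apparent Ki calculated from IC50 and the kinase-specific Km(ATP). Data are means of two replicates.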

MCF7 = experiment: Antiproliferative activity against human MCF7 cells after 72 hrs by MTT assay; assay type: functional; conditions: MCF7, 72 h
Procedure, shortened: (§2)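 HCT-116 and MCF-7 cells kept in RPMI-1640 plus 10% FBS. Cells exposed to compound for 72 h and read by MTT. GI50 obtained by non-linear regression.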

HCT-116 [1] = experiment: Antiproliferative activity against human HCT116 cells after 72 hrs by MTT assay; assay type: functional; conditions: HCT-116, 72 h; procedure, shortened: as §2
[2] = molecular target: Cyclin-dependent kinase 1/cyclin B1 (Homo sapiens, UniProt P06493); experiment: Inhibition of CDK1/cyclin B by radiometric assay; assay type: protein-complex assay; procedure, shortened: as §1
Sequence of Cyclin-dependent kinase 1/cyclin B1 (P06493 whole entry): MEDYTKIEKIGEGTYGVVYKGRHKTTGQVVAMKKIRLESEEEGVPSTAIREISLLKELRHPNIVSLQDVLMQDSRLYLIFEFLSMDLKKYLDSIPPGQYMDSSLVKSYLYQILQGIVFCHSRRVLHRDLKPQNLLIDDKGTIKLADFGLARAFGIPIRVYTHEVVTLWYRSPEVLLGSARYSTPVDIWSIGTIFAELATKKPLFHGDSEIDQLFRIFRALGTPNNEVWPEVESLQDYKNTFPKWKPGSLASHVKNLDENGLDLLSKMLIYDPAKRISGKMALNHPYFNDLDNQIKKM
Sequence of Cyclin-dependent kinase 1/cyclin B1 (P14635 whole entry, further chain): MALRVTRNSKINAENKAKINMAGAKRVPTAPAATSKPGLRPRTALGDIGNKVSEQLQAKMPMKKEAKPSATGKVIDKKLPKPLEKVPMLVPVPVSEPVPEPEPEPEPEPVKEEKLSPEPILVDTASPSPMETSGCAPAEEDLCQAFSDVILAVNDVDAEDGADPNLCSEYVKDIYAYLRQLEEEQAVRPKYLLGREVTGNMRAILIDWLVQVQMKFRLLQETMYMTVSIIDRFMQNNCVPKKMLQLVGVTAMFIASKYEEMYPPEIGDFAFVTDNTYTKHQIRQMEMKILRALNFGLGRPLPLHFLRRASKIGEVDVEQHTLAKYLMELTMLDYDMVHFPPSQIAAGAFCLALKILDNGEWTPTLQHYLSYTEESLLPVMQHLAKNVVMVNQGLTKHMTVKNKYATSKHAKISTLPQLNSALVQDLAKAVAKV

[3] = molecular target: Cyclin-dependent kinase 7/ cyclin H (Homo sapiens, UniProt P50613); experiment: Inhibition of CDK7/cyclin-H by radiometric assay; assay type: protein-complex assay; procedure, shortened: as §1
Sequence of Cyclin-dependent kinase 7/ cyclin H (P51946 whole entry): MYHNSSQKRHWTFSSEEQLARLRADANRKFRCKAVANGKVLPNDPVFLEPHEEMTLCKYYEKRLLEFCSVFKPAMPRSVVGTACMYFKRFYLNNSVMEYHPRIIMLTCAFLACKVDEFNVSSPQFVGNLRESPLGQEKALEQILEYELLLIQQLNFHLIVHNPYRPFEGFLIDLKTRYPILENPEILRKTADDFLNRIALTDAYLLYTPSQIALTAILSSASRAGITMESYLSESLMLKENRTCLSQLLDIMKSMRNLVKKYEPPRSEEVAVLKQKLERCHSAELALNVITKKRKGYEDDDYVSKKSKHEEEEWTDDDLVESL
Sequence of Cyclin-dependent kinase 7/ cyclin H (P50613 whole entry): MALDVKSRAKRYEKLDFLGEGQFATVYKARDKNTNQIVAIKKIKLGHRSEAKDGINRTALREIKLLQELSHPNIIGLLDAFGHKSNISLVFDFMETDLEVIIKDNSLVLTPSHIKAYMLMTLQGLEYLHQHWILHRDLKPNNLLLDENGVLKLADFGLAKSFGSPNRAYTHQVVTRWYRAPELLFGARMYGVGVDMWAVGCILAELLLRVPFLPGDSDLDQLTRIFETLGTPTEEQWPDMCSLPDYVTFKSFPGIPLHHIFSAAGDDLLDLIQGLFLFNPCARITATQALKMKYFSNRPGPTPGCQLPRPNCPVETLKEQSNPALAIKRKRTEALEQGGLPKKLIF

[4] = Selectivity ratio of Ki for CDK1/cyclin B to Ki for CDK9/cyclin-T1
Procedure, shortened: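 Ratio of apparent Ki values for CDK1/cyclin B and CDK9/cyclin-T1. Each Ki comes from a radiometric assay, converted from 10-point-curve IC50 using Km(ATP), mean of two replicates.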

HCT-116 [5] = experiment: Cell cycle arrest in human HCT116 cells at 5 times GI50 after 24 hrs by propidium iodide staining based flow cytometry; assay type: functional
Procedure, shortened: (§3)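 HCT-116 cells treated for 24 h at GI50, 5 × GI50 or 10 × GI50 multiples. Cells fixed and stained with propidium iodide, then DNA content read by flow cytometry. Pre-G1 fraction taken as the dead-cell population.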

HCT-116 [6] = experiment: Induction of apoptosis in human HCT116 cells assessed as down-regulation of Mcl-1 level at 5 to 50 uM after 24 hrs Western blot analysis; assay type: functional, cell-based
Procedure, shortened: (§4)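 HCT-116 cells cultured with 5, 25 or 50 µM for 24 h. Lysates analysed by western blot, with β-actin as internal control.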

HCT-116 [7] = experiment: Induction of apoptosis in human HCT116 cells assessed as increase of caspase-3/7 activity at 5 to 10 times GI50 after 24 hrs; assay type: functional, cell-based
[8] = molecular target: Cyclin-dependent kinase 7/ cyclin H (Homo sapiens) (UniProt P51946+P50613); experiment: Inhibition of CDK7/cyclin-H in human HCT116 cells assessed as RNAPII CTD phosphorylation at Ser-5 at 5 to 50 uM after 24 hrs by Western blotting analysis; assay type: cell-based; conditions: HCT-116; procedure, shortened: as §4
HCT-116 [9] = experiment: Induction of apoptosis in human HCT116 cells assessed as increase of caspase-3/7 activity at GI50 after 24 hrs; assay type: functional, cell-based
HCT-116 [10] = experiment: Cell cycle arrest in human HCT116 cells assessed as accumulation at pre-G1 phase at 10 times GI50 after 24 hrs by propidium iodide staining based flow cytometry; assay type: functional; procedure, shortened: as §3
HCT-116 [11] = experiment: Cell cycle arrest in human HCT116 cells at GI50 after 24 hrs by propidium iodide staining based flow cytometry; assay type: functional; procedure, shortened: as §3
HCT-116 [12] = experiment: Induction of apoptosis in human HCT116 cells assessed as induction of PARP cleavage at 5 to 50 uM after 24 hrs Western blot analysis; assay type: functional, cell-based; procedure, shortened: as §4
[13] = molecular target: CDK9/cyclin T1 (Homo sapiens) (UniProt O60563+P50750); experiment: Inhibition of CDK9/cyclin-T1 in human HCT116 cells assessed as RNAPII CTD phosphorylation at Ser-2 at 5 to 50 uM after 24 hrs by Western blotting analysis; assay type: cell-based; conditions: HCT-116; procedure, shortened: as §4

Sequence of CDK9/cyclin T1 (O60563 whole entry): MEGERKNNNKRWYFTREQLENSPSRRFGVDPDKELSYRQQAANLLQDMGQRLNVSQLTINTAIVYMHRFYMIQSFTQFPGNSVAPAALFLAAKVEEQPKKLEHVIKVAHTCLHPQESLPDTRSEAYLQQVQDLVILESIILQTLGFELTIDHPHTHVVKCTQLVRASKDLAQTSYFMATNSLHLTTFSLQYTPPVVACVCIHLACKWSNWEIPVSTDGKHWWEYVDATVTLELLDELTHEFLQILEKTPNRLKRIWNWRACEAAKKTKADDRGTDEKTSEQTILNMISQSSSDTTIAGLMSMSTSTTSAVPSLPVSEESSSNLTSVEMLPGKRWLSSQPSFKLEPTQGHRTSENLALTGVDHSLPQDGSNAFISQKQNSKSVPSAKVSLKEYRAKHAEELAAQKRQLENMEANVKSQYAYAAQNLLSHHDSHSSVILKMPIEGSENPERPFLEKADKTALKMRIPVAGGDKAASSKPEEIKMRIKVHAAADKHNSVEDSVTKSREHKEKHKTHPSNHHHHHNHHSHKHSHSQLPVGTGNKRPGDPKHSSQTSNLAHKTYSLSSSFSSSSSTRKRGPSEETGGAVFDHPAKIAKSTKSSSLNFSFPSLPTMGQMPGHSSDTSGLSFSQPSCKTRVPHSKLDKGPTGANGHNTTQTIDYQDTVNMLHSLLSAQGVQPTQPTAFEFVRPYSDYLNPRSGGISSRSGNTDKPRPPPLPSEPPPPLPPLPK
Sequence of CDK9/cyclin T1 (P50750 whole entry): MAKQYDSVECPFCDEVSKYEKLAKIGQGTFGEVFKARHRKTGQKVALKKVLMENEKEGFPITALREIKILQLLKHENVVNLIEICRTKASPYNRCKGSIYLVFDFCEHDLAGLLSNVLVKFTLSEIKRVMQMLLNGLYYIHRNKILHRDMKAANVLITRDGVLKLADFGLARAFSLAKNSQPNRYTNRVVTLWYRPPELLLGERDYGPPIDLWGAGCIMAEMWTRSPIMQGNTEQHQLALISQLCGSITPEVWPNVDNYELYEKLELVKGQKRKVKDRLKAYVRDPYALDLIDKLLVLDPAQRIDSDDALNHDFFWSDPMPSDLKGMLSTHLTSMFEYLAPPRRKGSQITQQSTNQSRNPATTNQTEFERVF

Row | SMILES | GI50 (MCF7) | GI50 (HCT-116 [1]) | further results
1 | CCn1nc(-c2ccnc(Nc3ccc([N+](=O)[O-])cc3)n2)c2ccccc21 | 24 µM | 4.06 µM | –
2 | c1ccc(Cn2c(Nc3ccccc3)nc3ncccc32)cc1 | 52.5 µM | 64.7 µM | –
3 | CCc1nn(-c2ccnc(Nc3cccc(S(N)(=O)=O)c3)n2)c2ncccc12 | 73.2 µM | 65.1 µM | –
4 | Brc1cccc(Nc2nc3ncccc3n2Cc2ccccc2)c1 | 78.7 µM | 77.7 µM | –
5 | O=[N+]([O-])c1cccc(Nc2nc3ncccc3n2Cc2ccccc2)c1 | 24.2 µM | 41.7 µM | –
6 | Cn1nc(-c2ccnc(Nc3ccc([N+](=O)[O-])cc3)n2)c2ccccc21 | 11.8 µM | 8.22 µM | –
7 | CCn1nc(-c2ccnc(Nc3cccc(O)c3)n2)c2ccccc21 | 33.5 µM | 36.6 µM | –
8 | COc1ccc(Nc2nc3ncccc3n2Cc2ccccc2)cc1 | 59.1 µM | 87.3 µM | –
9 | Clc1ccc(Nc2nc3ncccc3n2Cc2ccccc2)cc1 | 48 µM | 59.5 µM | –
10 | Cc1nn(-c2ccnc(Nc3cccc(S(N)(=O)=O)c3)n2)c2ncccc12 | 19.9 µM | 24.8 µM | –
11 | Cc1ccc(Nc2nc3ncccc3n2Cc2ccccc2)cc1[N+](=O)[O-] | 27.8 µM | 40.4 µM | –
12 | Clc1cccc(Nc2nc3ncccc3n2Cc2ccccc2)c1 | 43.5 µM | 36.3 µM | –
13 | c1ccc(Cn2c(Nc3ccccc3)nc3cccnc32)cc1 | 51.8 µM | 60.2 µM | –
14 | Oc1ccc(Nc2nc3ncccc3n2Cc2ccccc2)cc1 | 52.5 µM | 72.6 µM | –
15 | Cn1nc(-c2ccnc(Nc3cccc(O)c3)n2)c2ccccc21 | 28.2 µM | 17.2 µM | –

Compounds with a lower GI50 (MCF7), results first:

Row | GI50 (MCF7) | GI50 (HCT-116 [1]) | SMILES | further results
16 | 9.15 µM | 9.42 µM | Cc1cccc(Nc2nccc(-c3nn(C)c4ccccc34)n2)c1 | –
17 | 8.91 µM | 8.43 µM | Cn1nc(-c2ccnc(Nc3ccc(O)cc3)n2)c2ccccc21 | –
18 | 8.64 µM | 8.84 µM | Cc1nn(-c2ccnc(Nc3ccc(S(N)(=O)=O)cc3)n2)c2ncccc12 | –
19 | 7.83 µM | 8.73 µM | Cn1nc(-c2ccnc(Nc3ccc(Cl)cc3)n2)c2ccccc21 | –
20 | 7.26 µM | 9.01 µM | CCn1nc(-c2ccnc(Nc3cccc(S(N)(=O)=O)c3)n2)c2ccccc21 | Ki (CDK9/cyclin T1): 0.154 µM; Ki [2]: 0.471 µM; Ki [3]: > 5 µM
21 | 7.02 µM | 8.04 µM | NS(=O)(=O)c1ccc(Nc2nccc(-n3ncc4cccnc43)n2)cc1 | –
22 | 6.93 µM | 14.6 µM | NS(=O)(=O)c1cccc(Nc2nccc(-n3ncc4cccnc43)n2)c1 | –
23 | 6.1 µM | 8.64 µM | Cc1ccc(Nc2nccc(-c3nn(C)c4ccccc34)n2)cc1 | –
24 | 5.97 µM | 6.4 µM | Cn1nc(-c2ccnc(Nc3cccc(Cl)c3)n2)c2ccccc21 | –
25 | 5.78 µM | 5.29 µM | CCn1nc(-c2ccnc(Nc3ccc(O)cc3)n2)c2ccccc21 | –
26 | 5.56 µM | 0.75 µM | NS(=O)(=O)c1cccc(Nc2nccc(-n3ncc4ccccc43)n2)c1 | Activity (HCT-116 [5]): inactive; Activity (HCT-116 [6]): Active; Ki (CDK9/cyclin T1): 0.017 µM; Activity (HCT-116 [7]): Active; inhibition [8]: inactive; Activity (HCT-116 [9]): Active; Activity (HCT-116 [10]): Active; Activity (HCT-116 [11]): inactive; Ki [2]: 0.053 µM; Activity (HCT-116 [12]): Active; Ki [3]: > 5 µM; inhibition [13]: Active
27 | 5.27 µM | 8.28 µM | NS(=O)(=O)c1cccc(Nc2nccc(-c3nn(Cc4cccnc4)c4ccccc34)n2)c1 | Ki (CDK9/cyclin T1): 0.314 µM; Ki [2]: 4.53 µM; Ki [3]: > 5 µM; Ratio Ki [4]: 14
28 | 4.26 µM | 7.95 µM | CCCn1nc(-c2ccnc(Nc3cccc(S(N)(=O)=O)c3)n2)c2ccccc21 | Ki (CDK9/cyclin T1): 0.285 µM; Ki [2]: 0.945 µM; Ki [3]: > 5 µM
29 | 3.34 µM | 5.45 µM | CCCn1nc(-c2ccnc(Nc3ccc(O)cc3)n2)c2ccccc21 | –
30 | 2.63 µM | 5.13 µM | NS(=O)(=O)c1ccc(Nc2nccc(-c3nn(Cc4cccnc4)c4ccccc34)n2)cc1 | Ki (CDK9/cyclin T1): 0.207 µM; Ki [2]: 0.287 µM; Ki [3]: > 5 µM
31 | 2.31 µM | 2.82 µM | CCn1nc(-c2ccnc(Nc3cccc([N+](=O)[O-])c3)n2)c2ccccc21 | –
32 | 2.28 µM | 2.05 µM | CCn1nc(-c2ccnc(Nc3ccc(S(N)(=O)=O)cc3)n2)c2ccccc21 | Ki (CDK9/cyclin T1): 0.253 µM; Ki [2]: 0.055 µM; Ki [3]: > 5 µM
33 | 2.27 µM | 1.98 µM | Cn1nc(-c2ccnc(Nc3cccc(S(N)(=O)=O)c3)n2)c2ccccc21 | Ki (CDK9/cyclin T1): 0.098 µM; Ki [2]: 0.061 µM; Ki [3]: > 5 µM
34 | 1.87 µM | 0.59 µM | NS(=O)(=O)c1ccc(Nc2nccc(-n3ncc4ccccc43)n2)cc1 | Ki (CDK9/cyclin T1): 0.091 µM; Ki [2]: 0.028 µM; Ki [3]: 0.328 µM
35 | 0.94 µM | 2.28 µM | Cn1nc(-c2ccnc(Nc3ccc(S(N)(=O)=O)cc3)n2)c2ccccc21 | Ki (CDK9/cyclin T1): 0.14 µM; Ki [2]: 0.096 µM; Ki [3]: > 5 µM
36 | 0.88 µM | 6.34 µM | CCc1nn(-c2ccnc(Nc3ccc(S(N)(=O)=O)cc3)n2)c2ncccc12 | –
37 | 0.59 µM | 6.74 µM | CCCn1nc(-c2ccnc(Nc3ccc(S(N)(=O)=O)cc3)n2)c2ccccc21 | Ki (CDK9/cyclin T1): 0.176 µM; Ki [2]: 0.127 µM; Ki [3]: > 5 µM
38 | 0.58 µM | 0.49 µM | Cn1nc(-c2ccnc(Nc3cccc([N+](=O)[O-])c3)n2)c2ccccc21 | –

— ChEMBL document CHEMBL2086300, “Synthesis and biological evaluation of imidazo[4,5-b]pyridine and 4-heteroaryl-pyrimidine derivatives as anti-cancer agents” (Eur J Med Chem, 2012)
